Compounds with a hit are over-represented: about 4.5% of the library has one in this group of screens.
GPR7 antag – GPR7 receptor antagonists, primary screen, cell-based, fluorescence, single concentration | Neuropeptides B/W receptor type 1 (Homo sapiens), P48145 | GPR7-expressing cells, fluorescence antagonist assay | inhibition, % at 4.4 µM | actives 1.1% (n = 290,000) | AID 1861, 2009; in the data active means inhibition above about 16%, passing the limit was not always enough;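 further: cells stimulated with the agonist NPW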
OX1R antag-1 – OX1R (HCRTR1) antagonists, primary screen, fluorescence, CHO/OX1R cells, Fluo-8 calcium, orexin A | Orexin/Hypocretin receptor type 1 (Homo sapiens), O43613 | Fluo-8 calcium fluorescence | inhibition, % at 5 µM | actives 0.43% (n = 330,000);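 active means inhibition above its plate's threshold, mean inhibition of all tested compounds on the plate plus 3 SD, cut at about 37% in these data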
Target sequence (O43613 whole entry, looked up): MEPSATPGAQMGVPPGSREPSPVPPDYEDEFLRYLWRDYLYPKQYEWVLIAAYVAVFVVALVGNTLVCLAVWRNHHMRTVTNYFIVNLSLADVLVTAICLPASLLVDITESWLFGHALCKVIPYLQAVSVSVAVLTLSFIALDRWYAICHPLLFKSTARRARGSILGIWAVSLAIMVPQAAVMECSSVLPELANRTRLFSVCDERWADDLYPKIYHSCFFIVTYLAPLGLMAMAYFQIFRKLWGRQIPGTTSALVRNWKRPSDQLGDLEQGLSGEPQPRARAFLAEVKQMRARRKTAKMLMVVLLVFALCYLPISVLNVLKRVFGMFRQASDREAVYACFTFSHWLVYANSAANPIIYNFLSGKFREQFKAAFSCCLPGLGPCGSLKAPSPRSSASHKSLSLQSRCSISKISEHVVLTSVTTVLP
CHO parental Ca – ATP-evoked calcium signal inhibitors, parental CHO, primary screen, counter-screen for OX1R antagonist project, cell-based, fluorescence, Fluo-8 calcium dye; parental CHO-K1, ATP-induced calcium, Fluo-8 fluorescence; inhibition, % at 5.6 µM; actives 0.63% (n = 330,000); AID 463079, 2010;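 active means inhibition above that plate's mean sample inhibition plus 3 SD, cut at about 26% in these data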
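Test system: parental CHO cells; detection: calcium-sensitive Fluo-8 fluorescence; evaluation: percent inhibition of calcium signal; also added: ATP as calcium-mobilizing challenge; repeats: one well per compound; control set: ATP-challenged DMSO wells low, unchallenged DMSO wells high; compound: single nominal dose of 5.6 µM per compound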
OX1R antag-2 – antagonists of human orexin 1 receptor (OX1R); actives 1.8% (n = 330,000); AID 485270, 2010; Orexin/Hypocretin receptor type 1 (Homo sapiens), O43613; OX1R-expressing cells, FRET antagonist read-out; inhibition, % at 6.6 µM; in the data active means inhibition mostly above about 38%, no sharp cut-off; inactive means mostly below about 40%
TAAR1 antagonist – human TAAR1 antagonists, primary screen, Fluo-8 calcium fluorescence, CHO RD-HGA16 cells. Trace amine-associated receptor 1 (Homo sapiens), Q96RJ0. antagonist. inhibition, % at 3 µM. actives 1.5% (n = 360,000);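 active means inhibition above a per-plate cutoff, the mean inhibition of test compounds on that plate plus 3 SD, cut at about 49% in these data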
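Assay system: RD-HGA16 CHO cells with stable hTAAR1 and Gα16 / Reagent: EC80 β-phenethylamine stimulus / Doses: 3 µM, single point / Timing: dye loading 75 min at 37 °C, then 30 min room temperature / Measured by: Fluo-8 intracellular calcium dye fluorescence, real-time kinetic reads / Controls: vehicle wells and EC80 agonist wells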
TAAR1 ag – human TAAR1 agonists, primary screen, Fluo-8 calcium fluorescence, CHO RD-HGA16 cells. Trace amine-associated receptor 1 (Homo sapiens), Q96RJ0. vehicle wells 0%, saturating PEA agonist 100%. activation, % at 3 µM. actives 0.99% (n = 360,000). AID 624467, 2012;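 active means activation above the mean activation of all test compounds in the run plus 3 SD, cut at about 38% in these data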
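System: CHO-derived RD-HGA16 cells with stable Gα16 and human TAAR1 / Times: 17-24 h plating, Fluo-8 75 min 37 °C, 30 min RT / Technique: calcium-sensitive Fluo-8 signal, excitation 470-495, emission 515-575 nm / Measure: % activation relative to PEA EC100 response / Benchmarks: DMSO and PEA EC100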
OX1R HTRF conf – OX1R (HCRTR1) antagonists, confirmation, cell-based, HTRF; shares compounds with OX1R antag-2; inhibition, % at 6.6 µM; AID 492964, 2010; OX1R-expressing cells, HTRF antagonist assay; actives 49% (n = 1,800); in the data active means inhibition above about 55%;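 further: CHO cells expressing OX1R stimulated with orexin A at about EC80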
CHO-K1 HTRF – signal inhibition in parental CHO-K1 cells, counter-screen for OX1R antagonist project, cell-based, HTRF. shares compounds with OX1R antag-2. HTRF counterscreen. inhibition, % at 6.6 µM. actives 48% (n = 1,800). AID 493232, 2011; in the data active means inhibition above about 17%
A number is an active result; i = inactive; nt = no result given; + = active, no number.

SMILES	GPR7 antag	OX1R antag-1	CHO parental Ca	OX1R antag-2	TAAR1 antagonist	TAAR1 ag	OX1R HTRF conf	CHO-K1 HTRF
Cn1cc(Br)c(C(=O)Nc2sc3c(c2C(N)=O)CCC3)n1	i	i	i	79	i	i	i	i
O=C(O)CNc1ncccc1[N+](=O)[O-]	i	i	i	+	i	i	i	46
CCN(CC)c1ccc(N=Nc2ncn[nH]2)cc1	i	i	i	139	i	i	i	56
COC(=O)C1=C(C)N(Cc2cccc(C(F)(F)F)c2)C(=NCC2CC2)NC1c1ccccc1C(F)(F)F (stereo not drawn)	nt	nt	nt	nt	i	i	nt	nt
COc1ccccc1C(=O)NC1CCSc2ccccc21 (stereo not drawn)	i	i	i	80	i	i	66	i
N#Cc1c(N)n(Cc2ccccc2)c(=O)c2cc([N+](=O)[O-])ccc12	i	i	i	i	i	i	nt	nt
Cn1c(N)c(C(=O)COC(=O)c2ccc([N+](=O)[O-])o2)c(=O)n(C)c1=O	i	i	i	105	i	i	i	55
C[C@H](CO)N1C[C@H](C)[C@H](CN(C)S(=O)(=O)c2ccc(Cl)cc2)OCc2ccccc2-c2c(n(C)c3ccccc23)C1=O	nt	nt	nt	nt	i	i	nt	nt
O=C(NCc1ccco1)c1cc([N+](=O)[O-])cc([N+](=O)[O-])c1	i	i	i	118	i	i	55	69
O=[N+]([O-])c1cccc(COc2ncnc3cc([N+](=O)[O-])ccc23)c1	i	i	i	91	i	i	i	48
O=C(NCc1ccccc1)[C@H]1CCCN1C(=O)[C@H]1CCCN1C(=O)c1ccc(F)c(F)c1	nt	nt	nt	nt	i	i	nt	nt
Cc1nnc(N/N=C/c2ccc([N+](=O)[O-])cc2)n1N	i	i	i	127	i	i	i	76
COCC(C)NC(=O)c1cccc([N+](=O)[O-])c1 (stereo not drawn)	i	i	i	127	i	i	i	19
O=C1C(N2CCOCC2)=C(n2nnc3ccccc32)C(=O)c2ccccc21	i	i	i	189	i	i	i	75
Cc1ccc(C(=O)NCc2ccco2)cc1S(=O)(=O)Nc1cccc(Cl)c1	i	i	i	i	i	i	nt	nt
Cc1cccn2c(=O)c3cc(C#N)c(=NC(=O)c4ccccc4)n(Cc4ccco4)c3nc12	nt	i	i	88	i	i	i	41
C[C@H]1[C@H](c2ccccc2)Oc2ccc(Cl)cc2S(=O)(=O)N1C[C@@H]1CCCN1C(=O)OC(C)(C)C	nt	nt	nt	nt	i	i	nt	nt
Cc1cnnc2ccc3c(no[n+]3[O-])c12	i	i	i	126	i	i	i	54
Cc1cccc(-n2nc([N+](=O)[O-])c(=NC3CCN(Cc4ccccc4)CC3)n2O)c1	i	i	i	83	i	i	i	42
O=C(NC(=S)Nc1cccc([N+](=O)[O-])c1)c1ccccc1	i	i	i	i	i	i	nt	nt
CCOCCCNC(=O)c1cc2c(s1)-c1ccccc1SC2	i	i	i	i	i	i	nt	nt
CNc1c(C(=O)O)ccc2c1C(=O)c1ccccc1C2=O	i	i	i	111	i	i	62	86
COc1ccc(/C=C/C(=O)NC(=S)NNC(=O)c2ccco2)cc1	i	i	i	i	i	i	nt	nt
CN(C1CCCCC1)S(=O)(=O)c1cc2c3c(c1)CCN3C(=O)CC2	nt	i	i	94	i	i	i	i
O=[N+]([O-])c1ccc(-n2cnc3ccccc32)c([N+](=O)[O-])c1	i	i	i	107	i	i	i	45
SMILES	GPR7 antag	OX1R antag-1	CHO parental Ca	OX1R antag-2	TAAR1 antagonist	TAAR1 ag	OX1R HTRF conf	CHO-K1 HTRF
Cc1ccc(-c2nc(NCc3ccco3)c3ccccc3n2)cc1	i	i	i	i	i	i	nt	nt
COc1ccc(-c2cc3nc(-c4ccccc4)cc(N4CCN(C(=O)c5ccoc5)CC4)n3n2)cc1	nt	nt	nt	nt	i	i	nt	nt
O=C(c1ccc2c(=O)n(Cc3ccccc3Cl)c(=S)[nH]c2c1)N1CCCC1	i	i	i	i	i	i	nt	nt
N=c1c(C(=O)NCc2ccco2)cc2c(=O)n3ccccc3nc2n1CCc1ccccc1	i	i	i	114	i	i	i	42
CCOc1cccc(-c2c(C(=O)N/N=C/c3ccco3)nnn2-c2nonc2N)c1	i	i	i	i	nt	nt	nt	nt
CC(CC(=O)Nc1ccc2c(c1)c(=O)n(C)n2-c1cccs1)c1ccccc1 (stereo not drawn)	nt	nt	nt	nt	i	i	nt	nt
CN1CCN(C(=O)c2cc3c(s2)-c2ccccc2S(=O)(=O)C3)CC1	i	i	i	i	i	i	nt	nt
Oc1ccccc1OCc1nc2ccccc2s1	i	i	i	i	i	i	nt	nt
CCC(C(=O)NC(C)(C)C)N(Cc1ccccc1Cl)C(=O)c1snc(C(N)=O)c1N (stereo not drawn)	i	i	i	i	i	i	nt	nt
CCOC(=O)C1Nc2ccccc2C2C(O)C(O)CC12 (stereo not drawn)	nt	i	i	83	i	i	i	20
COc1ccccc1OCCCOc1cccc(/C=C2\SC(=O)NC2=O)c1	i	i	i	78	i	i	i	22
O=[N+]([O-])c1ccc(-[n+]2nc(-c3ccccc3)nn2-c2ccccc2)cc1	i	i	i	81	i	i	i	79
CCCC[n+]1ccn(C2=C([O-])c3ccccc3C(=O)/C2=N\S(=O)(=O)c2ccccc2)c1	i	i	i	165	i	i	i	94
CN1CCc2cc3c(c4c2[C@H]1[C@H](O)c1ccccc1-4)OCO3	i	i	i	119	i	i	66	35
CCN(CC)c1ccc(NC(=O)c2ccc3c(c2)c(C)c(C)n3C)cc1	i	i	i	78	i	i	i	i
COc1ccccc1CNC(=O)COC(=O)c1nccnc1N	i	i	i	i	i	i	nt	nt
COC(=O)C1=C(C)NC2=C(C(=O)CC(C)(C)C2)C1c1cn(Cc2ccc(Br)cc2)nc1-c1ccccc1 (stereo not drawn)	i	i	i	i	nt	nt	nt	nt
COc1ccc(C2=CC(=O)C[C@H](COCc3ccccc3)N(C(=O)OC(C)(C)C)O2)cc1	nt	nt	nt	nt	i	i	nt	nt
COc1ccc(CCn2c(=N)c(C(=O)N3CCN(C)CC3)cc3c(=O)n4ccccc4nc32)cc1	i	i	i	105	i	i	i	51
COc1cc(/C=C(/C#N)c2ccc(F)cc2)ccc1Oc1ccc([N+](=O)[O-])cn1	i	i	i	i	i	i	nt	nt

Screening data as filed in PubChem BioAssay.
